In ChEMBL document CHEMBL5712901, “DOT1L inhibition blocks multiple myeloma cell proliferation by suppressing IRF4-MYC signaling” (2019):
Activity calls are given as the source filed them. The rule behind the calls is not given here.

Legend:
KMS-12-PE = assay: Antiproliferative activity against human KMS-12-PE cells treated upto 14 days with replacement of fresh medium containing drug every 3 to 4 days by cell counting kit-8 method; assay type: functional, cell-based; details: time <= 14.0 day
In short: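 Screen of histone methylation modifier inhibitors in 6-well plates at 3 × 10^4 to 1 × 10^5 cells/well. Drug at 1 μM or DMSO for up to 14 days, with medium and drug refreshed every 3-4 days. CCK-8 read on days 3-4 and 11-14. Values normalized to DMSO; mean of 5 replications ± SEM; unpaired two-sided t-test.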

RPMI-8226 [1] = assay: Upregulation of AIF1 gene in human RPMI-8226 cells at 1 uM for 6 days by; assay type: functional, cell-based; details: time 6.0 day
RPMI-8226 [2] = assay: Upregulation of ANXA2R gene in human RPMI-8226 cells at 1 uM for 6 days by; assay type: functional, cell-based; details: time 6.0 day
RPMI-8226 [3] = assay: Upregulation of APOL4 gene in human RPMI-8226 cells at 1 uM for 6 days by; assay type: functional, cell-based; details: time 6.0 day
RPMI-8226 [4] = assay: Upregulation of CACNB3 gene in human RPMI-8226 cells at 1 uM for 6 days by; assay type: functional, cell-based; details: time 6.0 day
RPMI-8226 [5] = assay: Upregulation of CPQ gene in human RPMI-8226 cells at 1 uM for 6 days by; assay type: functional, cell-based; details: time 6.0 day
In short: (§1)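 Human myeloma lines RPMI-8226 and MM.1S exposed to 1 μM DOT1L inhibitor, or DMSO, for 6 days. Whole-genome expression profiled on gene expression microarray.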

RPMI-8226 [6] = assay: Upregulation of CXCL12 gene in human RPMI-8226 cells at 1 uM for 6 days by; assay type: functional, cell-based; details: time 6.0 day; in short: as §1
RPMI-8226 [7] = assay: Upregulation of EMID1 gene in human RPMI-8226 cells at 1 uM for 6 days by; assay type: functional, cell-based; details: time 6.0 day; in short: as §1
RPMI-8226 [8] = assay: Upregulation of FAM200B gene in human RPMI-8226 cells at 1 uM for 6 days by; assay type: functional, cell-based; details: time 6.0 day; in short: as §1
RPMI-8226 [9] = assay: Upregulation of GPD2 gene in human RPMI-8226 cells at 1 uM for 6 days by; assay type: functional, cell-based; details: time 6.0 day; in short: as §1
RPMI-8226 [10] = assay: Upregulation of IFI44 gene in human RPMI-8226 cells at 1 uM for 6 days by; assay type: functional, cell-based; details: time 6.0 day
RPMI-8226 [11] = assay: Upregulation of IFITM1 gene in human RPMI-8226 cells at 1 uM for 6 days by; assay type: functional, cell-based; details: time 6.0 day
RPMI-8226 [12] = assay: Upregulation of IGFBP6 gene in human RPMI-8226 cells at 1 uM for 6 days by; assay type: functional, cell-based; details: time 6.0 day
RPMI-8226 [13] = assay: Upregulation of LY86 gene in human RPMI-8226 cells at 1 uM for 6 days by; assay type: functional, cell-based; details: time 6.0 day
RPMI-8226 [14] = assay: Upregulation of MMP9 gene in human RPMI-8226 cells at 1 uM for 6 days by; assay type: functional, cell-based; details: time 6.0 day
RPMI-8226 [15] = assay: Upregulation of NEURL1B gene in human RPMI-8226 cells at 1 uM for 6 days by; assay type: functional, cell-based; details: time 6.0 day
RPMI-8226 [16] = assay: Upregulation of S100A10 gene in human RPMI-8226 cells at 1 uM for 6 days by; assay type: functional, cell-based; details: time 6.0 day
RPMI-8226 [17] = assay: Upregulation of SAP30L gene in human RPMI-8226 cells at 1 uM for 6 days by; assay type: functional, cell-based; details: time 6.0 day
MM1.S [18] = assay: Upregulation of ACOT11 gene in human MM1.S cells at 1 uM for 6 days by; assay type: functional, cell-based; details: time 6.0 day
MM1.S [19] = assay: Upregulation of APOL4 gene in human MM1.S cells at 1 uM for 6 days by; assay type: functional, cell-based; details: time 6.0 day
MM1.S [20] = assay: Upregulation of BHLHE22 gene in human MM1.S cells at 1 uM for 6 days by; assay type: functional, cell-based; details: time 6.0 day
MM1.S [21] = assay: Upregulation of CCDC96 gene in human MM1.S cells at 1 uM for 6 days by; assay type: functional, cell-based; details: time 6.0 day
MM1.S [22] = assay: Upregulation of CLIP2 gene in human MM1.S cells at 1 uM for 6 days by; assay type: functional, cell-based; details: time 6.0 day; in short: as §1
MM1.S [23] = assay: Upregulation of CXCL9 gene in human MM1.S cells at 1 uM for 6 days by; assay type: functional, cell-based; details: time 6.0 day; in short: as §1
MM1.S [24] = assay: Upregulation of EMID1 gene in human MM1.S cells at 1 uM for 6 days by; assay type: functional, cell-based; details: time 6.0 day; in short: as §1
MM1.S [25] = assay: Upregulation of FNBP1L gene in human MM1.S cells at 1 uM for 6 days by; assay type: functional, cell-based; details: time 6.0 day; in short: as §1
MM1.S [26] = assay: Upregulation of GLYATL1 gene in human MM1.S cells at 1 uM for 6 days by; assay type: functional, cell-based; details: time 6.0 day; in short: as §1
MM1.S [27] = assay: Upregulation of HLA-DPB1 gene in human MM1.S cells at 1 uM for 6 days by; assay type: functional, cell-based; details: time 6.0 day; in short: as §1
MM1.S [28] = assay: Upregulation of HLA-DQB1 gene in human MM1.S cells at 1 uM for 6 days by; assay type: functional, cell-based; details: time 6.0 day
MM1.S [29] = assay: Upregulation of ID1 gene in human MM1.S cells at 1 uM for 6 days by; assay type: functional, cell-based; details: time 6.0 day
MM1.S [30] = assay: Upregulation of MMP9 gene in human MM1.S cells at 1 uM for 6 days by; assay type: functional, cell-based; details: time 6.0 day
MM1.S [31] = assay: Upregulation of MYO1F gene in human MM1.S cells at 1 uM for 6 days by; assay type: functional, cell-based; details: time 6.0 day
MM1.S [32] = assay: Upregulation of PRDM8 gene in human MM1.S cells at 1 uM for 6 days by; assay type: functional, cell-based; details: time 6.0 day
MM1.S [33] = assay: Upregulation of RGS1 gene in human MM1.S cells at 1 uM for 6 days by; assay type: functional, cell-based; details: time 6.0 day
MM1.S [34] = assay: Upregulation of RIMBP3 gene in human MM1.S cells at 1 uM for 6 days by; assay type: functional, cell-based; details: time 6.0 day
MM1.S [35] = assay: Upregulation of TTC39C gene in human MM1.S cells at 1 uM for 6 days by; assay type: functional, cell-based; details: time 6.0 day
MM1.S [36] = assay: Upregulation of ZG16B gene in human MM1.S cells at 1 uM for 6 days by; assay type: functional, cell-based; details: time 6.0 day
MM1.S [37] = assay: Upregulation of ZNF862 gene in human MM1.S cells at 1 uM for 6 days by; assay type: functional, cell-based; details: time 6.0 day
RPMI-8226 [38] = assay: Effect on human RPMI-8226 cells assessed as change in Myc mRNA level at 1 uM for 6 days by qRT-PCR analysis; details: time 6.0 day
RPMI-8226 [39] = assay: Effect on human RPMI-8226 cells assessed as change in IRF4 mRNA level at 1 uM for 6 days by qRT-PCR analysis; details: time 6.0 day
RPMI-8226 [40] = assay: Induction of cell cycle arrest in human RPMI-8226 cells assessed as decrease in accumulation of cells at S phase at 1 uM for 6 days; assay type: functional, cell-based; details: time 6.0 day
In short: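 Flow cytometric cell cycle analysis of RPMI-8226 and MM.1S cells treated with 1 μM DOT1L inhibitor or DMSO for 6 days. Sub-G1, G0-G1 and S phase populations scored. Summary is from 3 replications, mean ± SEM.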

MM1.S [41] = assay: Induction of apoptosis in human MM1.S cells assessed as early apoptotic cells at 1 uM for 3 days by annexin-V based propidium iodide staining based flow cytometric analysis (reference value: 5.51%); assay type: functional; details: time 3 day
RPMI-8226 [42] = assay: Effect on human RPMI-8226 cells assessed as change in KLF2 mRNA level at 1 uM for 3 days by ChIP-qPCR analysis; assay type: functional, cell-based; details: time 3.0 day
In short: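 ChIP-qPCR for H3K79me2 at IRF4-MYC signaling genes after 1 μM inhibitor or DMSO for 3 days. Signal normalized to input DNA. An intergenic region 28 kb upstream of KLF2 served as negative control. Mean of 3 replications ± SEM.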

MM1.S [43] = assay: Upregulation of IFN in human MM1.S cells assessed as increase in IFIT1 gene at 1 uM for 6 days by qRT-PCR analysis; assay type: functional, cell-based; details: time 6.0 day

CC(C)N(CCCNC(=O)Nc1ccc(C(C)(C)C)cc1)C[C@H]1O[C@@H](n2cc(Br)c3c(N)ncnc32)[C@H](O)[C@@H]1O
Activity (KMS-12-PE): inactive | Activity (RPMI-8226 [1]): Active | Activity (RPMI-8226 [2]): Active | Activity (RPMI-8226 [3]): Active | Activity (RPMI-8226 [4]): Active | Activity (RPMI-8226 [5]): Active | Activity (RPMI-8226 [6]): Active | Activity (RPMI-8226 [7]): Active | Activity (RPMI-8226 [8]): Active | Activity (RPMI-8226 [9]): Active | Activity (RPMI-8226 [10]): Active | Activity (RPMI-8226 [11]): Active | Activity (RPMI-8226 [12]): Active | Activity (RPMI-8226 [13]): Active | Activity (RPMI-8226 [14]): Active | Activity (RPMI-8226 [15]): Active | Activity (RPMI-8226 [16]): Active | Activity (RPMI-8226 [17]): Active | Activity (MM1.S [18]): Active | Activity (MM1.S [19]): Active | Activity (MM1.S [20]): Active | Activity (MM1.S [21]): Active | Activity (MM1.S [22]): Active | Activity (MM1.S [23]): Active | Activity (MM1.S [24]): Active | Activity (MM1.S [25]): Active | Activity (MM1.S [26]): Active | Activity (MM1.S [27]): Active | Activity (MM1.S [28]): Active | Activity (MM1.S [29]): Active | Activity (MM1.S [30]): Active | Activity (MM1.S [31]): Active | Activity (MM1.S [32]): Active | Activity (MM1.S [33]): Active | Activity (MM1.S [34]): Active | Activity (MM1.S [35]): Active | Activity (MM1.S [36]): Active | Activity (MM1.S [37]): Active | Activity (RPMI-8226 [38]): Active | Activity (RPMI-8226 [39]): Active

CC(C)N(C[C@H]1O[C@@H](n2cnc3c(N)ncnc32)[C@H](O)[C@@H]1O)[C@H]1C[C@@H](CCc2nc3cc(C(C)(C)C)ccc3[nH]2)C1 [PINOMETOSTAT]
Activity (RPMI-8226 [40]): Active | Activity (MM1.S [41]): 3.11% | Activity (RPMI-8226 [42]): Active | Activity (MM1.S [43]): Active
